Laboratory results published in ChEMBL document CHEMBL2417424, “Synthesis, structure, and antibiotic activity of aryl-substituted LpxC inhibitors” (J Med Chem, 2013).
In brackets after ≈: the same amount, converted by molar mass.

Tests used:
Klebsiella pneumoniae = test: Antimicrobial activity against Klebsiella pneumoniae 43816 after 22 hrs by MTT assay; format: functional; conditions: Klebsiella pneumoniae, 43816, 22 h
Summary of the method: (§1)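 Broth microdilution (modified NCCLS) in 96-well plates, LB medium with 5% DMSO; 2-fold compound series spanning 0.0005–1, 0.0025–5 or 0.024–50 µg/mL. Cells grown to OD600 0.6, diluted 100-fold, added to wells; 22 h at 37 °C, then MTT (1 mg/mL) 3 h at 37 °C. MIC = lowest concentration with no visible colour change; triplicate.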

Escherichia coli [1] = test: Antimicrobial activity against wild type Escherichia coli W3110 after 22 hrs by MTT assay; format: functional; conditions: W3110, 22 h; summary of the method: as §1
Escherichia coli [2] = test: Antimicrobial activity against Escherichia coli W3110PA after 22 hrs by MTT assay; format: functional; summary of the method: as §1
Vibrio cholerae = test: Antimicrobial activity against Vibrio cholerae P4 after 22 hrs by MTT assay; format: functional; conditions: P4, 22 h
Summary of the method: (§2)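 Broth microdilution in triplicate (modified NCCLS) in LB with 5% DMSO, using 2-fold compound series over 0.0005–1, 0.0025–5 or 0.024–50 µg/mL. Cells grown to OD600 0.6 were diluted 100-fold into the wells and incubated 22 h at 37 °C. A 1 mg/mL MTT solution was added for 3 h more at 37 °C. MIC = lowest concentration with no visible yellow-to-black colour change.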

Escherichia coli [3] = test: Antimicrobial activity against Escherichia coli CMR300 after 22 hrs by MTT assay; format: functional; conditions: CMR300, 22 h; summary of the method: as §1
Francisella novicida [4] = test: Antimicrobial activity against Francisella novicida U 112 after 22 hrs by MTT assay; format: functional, Francisella tularensis subsp. novicida; conditions: Francisella tularensis, U 112, 22 h; summary of the method: as §2
Salmonella typhimurium = test: Antimicrobial activity against Salmonella enterica typhimurium LT2 after 22 hrs by MTT assay; format: functional, Salmonella enterica subsp. enterica serovar Typhimurium; conditions: LT2, 22 h; summary of the method: as §1
Pseudomonas aeruginosa = test: Antimicrobial activity against Pseudomonas aeruginosa PAO1 after 22 hrs by MTT assay; format: functional; conditions: PAO1, 22 h; summary of the method: as §1
Escherichia coli [5] = test: Ratio of MIC for wild type Escherichia coli W3110 to MIC for Escherichia coli CMR300; format: functional
[6] = Ratio of MIC for Pseudomonas aeruginosa PAO1 to MIC for Escherichia coli W3110PA; format: functional
Francisella novicida [7] = test: Ratio of LPC-011 MIC to compound MIC for Francisella novicida U 112 after 22 hrs by MTT assay; format: functional, Francisella tularensis subsp. novicida
[8] = biological target: T1, UDP-3-O-acyl-N-acetylglucosamine deacetylase (Escherichia coli K-12) (UniProt P0A725); test: Ratio of LPC-011 Ki to compound Ki for Escherichia coli LpxC enzyme
T1 sequence (whole entry): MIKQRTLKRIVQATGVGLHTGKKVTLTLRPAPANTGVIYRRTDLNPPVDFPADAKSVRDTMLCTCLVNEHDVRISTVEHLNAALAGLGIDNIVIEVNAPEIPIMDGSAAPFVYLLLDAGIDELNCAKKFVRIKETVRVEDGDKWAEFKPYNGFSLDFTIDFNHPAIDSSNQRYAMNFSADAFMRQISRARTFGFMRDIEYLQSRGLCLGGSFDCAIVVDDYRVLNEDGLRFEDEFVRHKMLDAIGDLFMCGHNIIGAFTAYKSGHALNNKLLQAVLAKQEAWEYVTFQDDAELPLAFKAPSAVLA

[9] = biological target: T2, UDP-3-O-acyl-N-acetylglucosamine deacetylase (Escherichia coli K-12, UniProt P0A725); test: Inhibition of Escherichia coli LpxC enzyme using UDP-3-O-[(R)-3-hydroxymyristoyl]-N-acetyl glucosamine and [gamma-32P] UDP-3-O-[(R)-3-hydroxymyristoyl]-N-acetylglucosamine as substrate after 1 to 4 hrs
T2 sequence (P0A725 whole entry): T1 sequence (whole entry)

Row | Structure (SMILES) | MIC (Klebsiella pneumoniae) [µg/mL] | MIC (Escherichia coli [1]) [µg/mL] | MIC (Escherichia coli [2]) [µg/mL] | MIC (Vibrio cholerae) [µg/mL] | MIC (Escherichia coli [3]) [µg/mL] | MIC (Francisella novicida [4]) [µg/mL] | MIC (Salmonella typhimurium) [µg/mL] | MIC (Pseudomonas aeruginosa) [µg/mL] | Ratio (Escherichia coli [5]) | Ratio [6] | Ratio (Francisella novicida [7]) | Ratio Ki [8] | Ki [9] [pM]
1 | C[C@@H](O)[C@H](NC(=O)c1ccc(C#Cc2ccc(CN3CCOCC3)cc2)cc1)C(=O)NO | 0.64 (≈ 1.46 µM) | 0.2 (≈ 0.457 µM) | 1.3 (≈ 2.97 µM) | 0.16 (≈ 0.366 µM) | 0.01 (≈ 0.0229 µM) | 3.1 (≈ 7.09 µM) | 0.16 (≈ 0.366 µM) | 1.6 (≈ 3.66 µM) | – | – | – | – | –
2 | C[C@@](O)(c1ccc(O)cc1)[C@H](NC(=O)c1ccc(C#CC#Cc2ccc(N)cc2)cc1)C(=O)NO | – | 0.5 (≈ 1.06 µM) | 3.2 (≈ 6.82 µM) | – | 0.008 (≈ 0.017 µM) | – | – | 5 (≈ 10.6 µM) | 62 | – | – | – | –
3 | Nc1ccc(C#CC#Cc2ccc(C(=O)N[C@@H](Cc3ccc(O)cc3)C(=O)NO)cc2)cc1 | – | 0.8 (≈ 1.82 µM) | 4.7 (≈ 10.7 µM) | – | 0.01 (≈ 0.0228 µM) | – | – | 12.5 (≈ 28.4 µM) | 80 | 3 | – | – | –
4 | Nc1ccc(C#CC#Cc2ccc(C(=O)N[C@@H](Cc3c[nH]cn3)C(=O)NO)cc2)cc1 | – | 0.4 (≈ 0.967 µM) | 6.3 (≈ 15.2 µM) | – | 0.02 (≈ 0.0484 µM) | – | – | 6.3 (≈ 15.2 µM) | 20 | – | – | – | –
5 | Nc1ccc(C#CC#Cc2ccc(C(=O)N[C@@H](Cc3ccccc3)C(=O)NO)cc2)cc1 | – | 6.3 (≈ 14.9 µM) | > 50 | – | 0.014 (≈ 0.0331 µM) | – | – | > 50 | 450 | – | – | – | –
6 | C[C@](O)(c1ccc(O)cc1)[C@H](NC(=O)c1ccc(C#CC#Cc2ccc(N)cc2)cc1)C(=O)NO | 0.16 (≈ 0.341 µM) | 0.03 (≈ 0.0639 µM) | 0.5 (≈ 1.06 µM) | 0.016 (≈ 0.0341 µM) | 0.0001 (≈ 0.000213 µM) | 0.63 (≈ 1.34 µM) | 0.05 (≈ 0.106 µM) | 0.7 (≈ 1.49 µM) | 300 | – | 2 | 1.6 | 24
7 | C[C@@H](O)[C@H](NC(=O)c1ccc(C#CC#Cc2ccc(N)cc2)cc1)C(=O)NO | 0.13 (≈ 0.344 µM) | 0.03 (≈ 0.0795 µM) | 0.32 (≈ 0.848 µM) | 0.01 (≈ 0.0265 µM) | 0.001 (≈ 0.00265 µM) | 2.5 (≈ 6.62 µM) | 0.024 (≈ 0.0636 µM) | 0.32 (≈ 0.848 µM) | 30 | – | – | – | –
8 | Nc1ccc(C#CC#Cc2ccc(C(=O)N[C@@H](Cc3c[nH]c4ccccc34)C(=O)NO)cc2)cc1 | – | 12.5 (≈ 27 µM) | > 50 | – | 0.06 (≈ 0.13 µM) | – | – | > 50 | 208 | – | – | – | –
9 | C[C@](O)(c1c[nH]nn1)[C@H](NC(=O)c1ccc(C#CC#Cc2ccc(N)cc2)cc1)C(=O)NO | 0.25 (≈ 0.562 µM) | 0.06 (≈ 0.135 µM) | 0.5 (≈ 1.12 µM) | 0.03 (≈ 0.0675 µM) | 0.004 (≈ 0.009 µM) | 1 (≈ 2.25 µM) | 0.1 (≈ 0.225 µM) | 0.5 (≈ 1.12 µM) | – | – | 2 | 1.6 | 24
10 | Nc1ccc(C#CC#Cc2ccc(C(=O)N[C@H](C(=O)NO)[C@H](O)c3ccc(O)cc3)cc2)cc1 | – | 50 (≈ 110 µM) | > 50 | – | 0.15 (≈ 0.329 µM) | – | – | > 50 | 333 | – | – | – | –
11 | Nc1ccc(C#CC#Cc2ccc(C(=O)N[C@H](C(=O)NO)[C@@H](O)c3ccc(O)cc3)cc2)cc1 | – | 0.13 (≈ 0.285 µM) | 0.9 (≈ 1.98 µM) | – | 0.003 (≈ 0.00659 µM) | – | – | 1 (≈ 2.2 µM) | 43 | – | – | – | –
